Laboratory results as given in ChEMBL document CHEMBL1275258, “Correlation between azole susceptibilities, genotypes, and ERG11 mutations in Candida albicans isolates associated with vulvovaginal candidiasis in China” (2010).
Values after ≈ are worked out from the molar mass of the structure shown.

Tests used:
Format in all cases: functional
Candida albicans [1] = experiment: Antifungal activity against Candida albicans isolate V4 with CAI genotype by broth microdilution method
Procedure, shortened: (§1)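 CLSI (formerly NCCLS) M27-A2 broth microdilution with fluconazole and itraconazole against clinical C. albicans isolates grouped by source (oral or vaginal) and CAI genotype. Trays incubated at 35°C for 24 h. MIC read as the lowest drug concentration giving a prominent drop in turbidity (50% growth inhibition) versus the drug-free control well. C. albicans ATCC 90028 and C. parapsilosis ATCC 22019 used as quality controls. Group values reported as geometric mean MIC50.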

Candida albicans [2] = experiment: Antifungal activity against Candida albicans isolate V5 with CAI genotype by broth microdilution method; procedure, shortened: as §1
Candida albicans [3] = experiment: Antifungal activity against Candida albicans isolate V1 with CAI genotype by broth microdilution method; procedure, shortened: as §1
Candida albicans [4] = experiment: Antifungal activity against Candida albicans isolate V2 with CAI genotype by broth microdilution method; procedure, shortened: as §1
Candida albicans [5] = experiment: Antifungal activity against Candida albicans isolate O with CAI genotype by broth microdilution method; procedure, shortened: as §1
Candida albicans [6] = experiment: Antifungal activity against Candida albicans isolate V3 with CAI genotype by broth microdilution method; procedure, shortened: as §1

## OC(Cn1cncn1)(Cn1cncn1)c1ccc(F)cc1F [FLUCONAZOLE]
Candida albicans [1]
  MIC50: 2.04 µg/mL (≈ 6.67 µM)
Candida albicans [2]
  MIC50: 3.36 µg/mL (≈ 11 µM)
Candida albicans [3]
  MIC50: 0.375 µg/mL (≈ 1.22 µM)
Candida albicans [4]
  MIC50: 0.218 µg/mL (≈ 0.712 µM)
Candida albicans [5]
  MIC50: 0.356 µg/mL (≈ 1.16 µM)
Candida albicans [6]
  MIC50: 0.735 µg/mL (≈ 2.4 µM)

## CCC(C)n1ncn(-c2ccc(N3CCN(c4ccc(OCC5COC(Cn6cncn6)(c6ccc(Cl)cc6Cl)O5)cc4)CC3)cc2)c1=O (configuration not stated) [ITRACONAZOLE]
Candida albicans [1]
  MIC50: 0.255 µg/mL (≈ 0.361 µM)
Candida albicans [2]
  MIC50: 0.297 µg/mL (≈ 0.421 µM)
Candida albicans [3]
  MIC50: 0.111 µg/mL (≈ 0.157 µM)
Candida albicans [4]
  MIC50: 0.058 µg/mL (≈ 0.0822 µM)
Candida albicans [5]
  MIC50: 0.074 µg/mL (≈ 0.105 µM)
Candida albicans [6]
  MIC50: 0.107 µg/mL (≈ 0.152 µM)
